Measurements taken from ChEMBL document CHEMBL2439964, “Identification of a series of 1,3,4-trisubstituted pyrazoles as novel hepatitis C virus entry inhibitors” (Bioorg Med Chem Lett, 2013).

Tests used:
[1] = Selectivity index, ratio of CC50 for human HuH7 cells to EC50 for cell culture derived HCV; parameters: species or system Huh-7
Outline: (§1)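 Naïve Huh-7 cells in 384-well plates were given serially diluted compound, then infected with cell culture-derived HCV (HCVcc) at MOI 1. Live cells were analysed 72 h post-infection. EC50 came from 10-point dose-response in duplicate with quadruplicate measurements, or 5-point in duplicate for one series. CC50 came from automated per-well cell counts. SI = CC50/EC50.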

[2] = Cytotoxicity against human HuH7 cells; format: cell-based, Huh-7; outline: as §1
Hepatitis C virus = test: Antiviral activity against cell culture derived HCV infected in human HuH7 cells assessed as inhibition of viral replication after 72 hrs; format: functional, organism-based, Hepacivirus hominis; settings: Huh-7, 72 h; outline: as §1

SMILES | Ratio CC50/EC50 [1] | CC50 [2] [µM] | EC50 (Hepatitis C virus) [µM]
Cc1ccccc1-c1nn(-c2cccc(Cl)c2)cc1CNCCN1CCN(C)CC1 | 16 | 16 | 1
CCCCCNCc1cn(-c2ccc(F)cc2F)nc1-c1ccccc1C | 1 | 17 | 18
CN1CCN(CCNCc2cn(-c3ccc([N+](=O)[O-])cc3)nc2-c2ccc(Cl)cc2)CC1 | 17 | 5 | 0.29
COC(=O)c1ccc(-c2nn(-c3ccc(F)cc3F)cc2CNCCN2CCN(C)CC2)cc1 | >5.3 | > 20 | 3.8
Cc1ccccc1-c1nn(-c2ccc(OC(F)(F)F)cc2)cc1CNCCN1CCN(C)CC1 | 19 | 17 | 0.9
Cc1ccccc1-c1nn(-c2ccc(F)cc2F)cc1CN1CCC(N2CCCCC2)CC1 | >2.7 | > 20 | 7.5
Cc1ccccc1-c1nn(-c2ccccc2Cl)cc1CNCCN1CCN(C)CC1 | >5.3 | > 20 | 3.8
Cc1ccccc1-c1nn(-c2ccc(F)cc2F)cc1CNCCN1CCCCC1 | >1 | > 20 | 20
CSc1ccc(-n2cc(CNCCN3CCN(C)CC3)c(-c3ccccc3C)n2)cc1 | 25 | 17 | 0.67
COc1ccc(-n2cc(CNCCN3CCN(C)CC3)c(-c3ccccc3C)n2)cc1 | >7.1 | > 20 | 2.8
CCN(CC)CCCNCc1cn(-c2ccc(F)cc2F)nc1-c1ccccc1C | >4.6 | > 20 | 4.3
CN1CCN(CCCNCc2cn(-c3ccc(C(F)(F)F)cc3)nc2-c2ccc(C(F)(F)F)cc2)CC1 | 5.3 | 2 | 0.38
Cc1ccccc1-c1nn(Cc2ccc(F)cc2)cc1CNCCN1CCN(C)CC1 | >2 | > 20 | 10
CN1CCN(CCNCc2cn(-c3ccc(F)cc3F)nc2Cc2ccccc2)CC1 | >1.3 | > 20 | 16
Cc1ccccc1-c1nn(-c2ccc(F)cc2)cc1CNCCN1CCN(C)CC1 | >5.4 | > 20 | 3.7
Cc1ccccc1-c1nn(C(C)C)cc1CNCCN1CCN(C)CC1 | – | > 20 | > 20
CN1CCN(CCNCc2cn(-c3ccc(F)cc3F)nc2C(C)(C)C)CC1 | >1.8 | > 20 | 11
CN1CCN(CCNCc2cn(-c3ccc([N+](=O)[O-])cc3)nc2-c2ccc(OC(F)(F)F)cc2)CC1 | 11 | 4.4 | 0.4
CN1CCN(CCNCc2cn(-c3ccc(F)cc3F)nc2C2CCCCC2)CC1 | >17 | > 20 | 1.2
CCOC(=O)Cn1cc(CNCCN2CCN(C)CC2)c(-c2ccccc2C)n1 | – | > 20 | > 20
CN1CCN(CCCNCc2cn(-c3ccc(C(F)(F)F)cc3)nc2-c2ccc(Cl)cc2)CC1 | 6.9 | 2.5 | 0.36
CN1CCN(CCNCc2cn(-c3ccc(F)cc3F)nc2-c2ccc(OC(F)(F)F)cc2)CC1 | 50 | 18 | 0.36

SMILES | Ratio CC50/EC50 [1] | CC50 [2] [µM] | EC50 (Hepatitis C virus) [µM]
Cc1ccccc1-c1nn(-c2ccc(F)cc2F)cc1CNCCN(C)C | – | > 20 | > 20
CN1CCN(CCNCc2cn(-c3ccc(F)cc3F)nc2-c2ccc(C(F)(F)F)cc2)CC1 | 37 | 20 | 0.54
Cc1ccccc1-c1nn(-c2ccc(Br)cc2)cc1CNCCN1CCN(C)CC1 | 8 | 9.6 | 1.2
CCCN1CCC(CNCc2cn(-c3ccc([N+](=O)[O-])cc3)nc2-c2ccc(Cl)cc2)CC1 | 37 | 11 | 0.3
CN1CCN(CCNCc2cn(-c3ccc(F)cc3F)nc2-c2ccccc2)CC1 | >13 | > 20 | 1.6
COCCN1CCC(CNCc2cn(-c3ccc(F)cc3F)nc2-c2ccccc2C)CC1 | >6.7 | > 20 | 3
COc1ccc(-c2nn(-c3ccc(F)cc3F)cc2CNCCN2CCN(C)CC2)cc1 | >9.5 | > 20 | 2.1
Cc1ccccc1-c1nn(-c2ccc(C(F)(F)F)cc2)cc1CNCCN1CCN(C)CC1 | 24 | 11 | 0.46
CN1CCN(CCNCc2cc(-c3ccccc3)nn2-c2ccc(F)cc2)CC1 | – | > 20 | 13
Cc1ccccc1-c1nn(-c2ccc(F)cc2F)cc1CNCc1ccncc1 | – | > 20 | > 20
CN1CCN(CCNCc2cn(-c3ccc(C(F)(F)F)cc3)nc2-c2ccc(C(F)(F)F)cc2)CC1 | 3.1 | 1.5 | 0.49
Cc1ccccc1CNc1nn(-c2ccc(F)cc2F)cc1CNCCN1CCN(C)CC1 | >4.7 | > 20 | 4.3
CCCN1CCC(CNCc2cn(-c3ccc(C(F)(F)F)cc3)nc2-c2ccc(Cl)cc2)CC1 | 6.7 | 1.9 | 0.29
Cc1ccccc1-c1nn(-c2ccc(F)c(F)c2)cc1CNCCN1CCN(C)CC1 | >7.7 | > 20 | 2.6
CN1CCN(CCNCc2cn(-c3ccc(F)cc3F)nc2-c2ccc(N(C)C)cc2)CC1 | >15 | > 20 | 1.3
Cc1ccccc1-c1nn(-c2ccc(Cl)cc2)cc1CNCCN1CCN(C)CC1 | 26 | 17 | 0.65
CN1CCN(CCNCc2cn(-c3ccc(C(F)(F)F)cc3)nc2-c2ccc(Cl)cc2)CC1 | 8.4 | 3 | 0.36
CN1CCN(CCCNCc2cn(-c3ccc([N+](=O)[O-])cc3)nc2-c2ccc(OC(F)(F)F)cc2)CC1 | 4.6 | 1.6 | 0.34
CCCN1CCC(CNCc2cn(-c3ccc([N+](=O)[O-])cc3)nc2-c2ccc(OC(F)(F)F)cc2)CC1 | 30 | 18 | 0.6
Cc1ccccc1-c1nn(-c2ccc(N)cc2)cc1CNCCN1CCN(C)CC1 | >2 | > 20 | 10
Cc1ccccc1-c1nn(-c2ccc(F)cc2F)cc1CNCCCCO | – | > 20 | > 20
Cc1ccccc1-c1nn(-c2ccc(F)cc2F)cc1CN1CCN(c2ccccc2)CC1 | – | > 20 | > 20

SMILES | Ratio CC50/EC50 [1] | CC50 [2] [µM] | EC50 (Hepatitis C virus) [µM]
Cc1ccccc1-c1nn(-c2ccc(F)cc2F)cc1CN1CCN(C(C)C)CC1 | – | > 20 | > 20
CN1CCN(CCNCc2cn(-c3ccc(F)cc3F)nc2-c2ccccc2Cl)CC1 | >6.1 | > 20 | 3.3
Cc1ccccc1-c1nn(-c2ccc([N+](=O)[O-])cc2)cc1CNCCN1CCN(C)CC1 | >41 | > 20 | 0.49
CCCN1CCC(CNCc2cn(-c3ccc([N+](=O)[O-])cc3)nc2-c2ccc(C(F)(F)F)cc2)CC1 | 15 | 2.3 | 0.15
CCCN1CCC(CNCc2cn(-c3ccc(F)cc3F)nc2-c2ccccc2C)CC1 | >8.8 | > 20 | 2.3
Cc1ccccc1-c1nn(-c2ccc(F)cc2F)cc1CNCCN1CCOCC1 | – | > 20 | > 20
CN1CCN(CCNCc2cn(-c3ccc([N+](=O)[O-])cc3)nc2-c2ccc(C(F)(F)F)cc2)CC1 | 29 | 3.2 | 0.11
Cc1c(CNCCN2CCN(C)CC2)c(-c2ccccc2)nn1-c1ccc(F)cc1 | – | > 20 | 8.5
CN1CCN(CCNCc2cn(-c3ccc(F)cc3F)nc2-c2cccc(N(C)C)c2)CC1 | >6.3 | > 20 | 3.2
CCCN1CCC(CNCc2cn(-c3ccc(C(F)(F)F)cc3)nc2-c2ccc(C(F)(F)F)cc2)CC1 | 3.6 | 1.2 | 0.33
Cc1ccccc1-c1nn(-c2ccc(F)cc2F)cc1CNC1CCN(S(C)(=O)=O)CC1 | – | > 20 | > 20
Cc1ccc(-n2cc(CNCCN3CCN(C)CC3)c(-c3ccccc3C)n2)c(C)c1 | >8.3 | > 20 | 2.4
Cc1cccc(-c2nn(-c3ccc(F)cc3F)cc2CNCCN2CCN(C)CC2)c1 | >12 | > 20 | 1.7
Cc1ccccc1-c1nn(-c2ccc(F)cc2F)cc1CNCCN1CCN(C)CC1 | >7.2 | > 20 | 2.8
CN1CCN(CCNC(=O)c2cn(-c3ccc(F)cc3F)nc2-c2ccccc2Cl)CC1 | – | > 20 | > 20
Cc1ccc(-c2nn(-c3ccc(F)cc3F)cc2CNCCN2CCN(C)CC2)cc1 | >25 | > 20 | 0.81
CN1CCN(CCCNCc2cn(-c3ccc([N+](=O)[O-])cc3)nc2-c2ccc(Cl)cc2)CC1 | 28 | 3.7 | 0.13
Cc1ccccc1-c1nn(Cc2ccccc2)cc1CNCCN1CCN(C)CC1 | >2.3 | > 20 | 7.5
CN1CCN(CCNCc2cn(-c3ccc(F)cc3F)nc2-c2cccc(Cl)c2)CC1 | 26 | 15 | 0.58
CN1CCN(CCCNCc2cn(-c3ccc(C(F)(F)F)cc3)nc2-c2ccc(OC(F)(F)F)cc2)CC1 | 3.1 | 2.3 | 0.75
CN1CCN(CCNCc2cn(-c3ccc(C(F)(F)F)cc3)nc2-c2ccc(OC(F)(F)F)cc2)CC1 | 6.9 | 3 | 0.44
